Test results taken from article PMC3933949 (Bioorganic & medicinal chemistry, 2012).
Values joined by “and” are separate entries in the source; they are usually repeats but may differ in a detail not shown here. Identical values can stand only once.

Legend:
[1] = biological target: aromatase; details: cited from earlier work; for aromatase inhibition of naturally occurring isoflavones (in words): literature background
[2] = biological target: T1, recombinant human aromatase (CYP19) (Homo sapiens, UniProt P11511); assay: Fluorescence-based aromatase activity assay; type: biochemical; details: for increase in inhibition potency compared to model compound 1a: ratio of aromatase IC50 values versus 1a; for aromatase inhibition (in words): recombinant human aromatase, fluorescence assay
T1 sequence (P11511 1-503): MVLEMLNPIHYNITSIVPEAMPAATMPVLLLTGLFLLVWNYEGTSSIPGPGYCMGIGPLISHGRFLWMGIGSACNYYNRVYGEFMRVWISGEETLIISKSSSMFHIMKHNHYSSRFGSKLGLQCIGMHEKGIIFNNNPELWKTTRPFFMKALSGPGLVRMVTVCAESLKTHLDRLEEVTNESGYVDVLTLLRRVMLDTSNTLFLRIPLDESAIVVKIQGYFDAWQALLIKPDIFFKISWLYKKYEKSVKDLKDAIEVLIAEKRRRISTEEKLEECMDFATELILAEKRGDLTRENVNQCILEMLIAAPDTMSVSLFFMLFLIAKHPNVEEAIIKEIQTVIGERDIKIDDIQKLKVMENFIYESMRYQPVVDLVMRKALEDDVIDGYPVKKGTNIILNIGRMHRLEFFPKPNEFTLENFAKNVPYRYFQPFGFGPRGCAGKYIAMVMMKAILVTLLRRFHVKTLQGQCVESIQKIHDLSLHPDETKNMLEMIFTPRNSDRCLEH
Summary of the method: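 Baculovirus/insect-cell-expressed human aromatase with P450 reductase; 3-fold serial dilutions from acetonitrile stocks, preincubated 10 min at 37 °C with NADPH-regenerating cofactor mix (pH 7.5). Enzyme/MFC solution (pH 7.4) was added, then 30 min at 37 °C, Tris stop, fluorescence ex 409/em 530 nm. Interfering compounds: DBF substrate, 2 h, NaOH stop.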

In the case of `O=C1c2ccccc2OCC1c1ccc(O)c(O)c1` (stereo not shown) [3′,4′-dihydroxyisoflavanone], the IC50 ([1]; aromatase, isoflavanone compounds, ref 20b) is listed as 200 µM and ≥ 200 µM.

In the case of `O=C1c2ccccc2OCC1c1ccc(Oc2ccccc2)cc1` (stereo not shown) [Compound 1h, 3-(4-Phenoxyphenyl)chroman-4-one], the “increase in inhibition potency compared to model compound 1a” value (from here on “increase in inhibition potency”) [2] is reported as 12 fold.

With `O=C1c2ccccc2OCC1c1ccc(-c2ccccc2)cc1` (stereo not shown) [Compound 1i, 3-(Biphenyl-4-yl)chroman-4-one] the “aromatase inhibition (in words)” value [2] was “no significant inhibition”.

With `O=C1c2ccccc2OCC1c1cc2ccccc2c2ccccc12` (stereo not shown) [Compound 1j, 3-(Phenanthren-9-yl)chroman-4-one] the “aromatase inhibition (in words)” value [2] was “no significant inhibition”.

For `COc1cc(OC)cc(C2COc3ccccc3C2=O)c1` (stereo not shown) [Compound 2g, 3-(3,5-Dimethoxyphenyl)chroman-4-one], the “increase in inhibition potency” value [2] was “threefold”.

In the case of `O=C1c2ccccc2OCC1c1ccsc1` (stereo not shown) [Compound 3a, 3-(Thiophen-3-yl)chroman-4-one], the “aromatase inhibition (in words)” value [2] is reported as “did not exhibit a significant increase in potency”.

In the case of `O=C1c2ccccc2OCC1c1cccnc1` (stereo not shown) [Compound 3b, 3-(Pyridin-3-yl)chroman-4-one], the “increase in inhibition potency” value [2] is reported as “fivefold”.

With `O=C1c2cc(Cl)ccc2OCC1c1ccccc1` (stereo not shown) [Compound 4b, 6-Chloro-3-phenylchroman-4-one] the “aromatase inhibition (in words)” value [2] was “Enhanced inhibitory effects”.

For `CC(C)(C)c1ccc2c(c1)C(=O)C(c1ccccc1)CO2` (stereo not shown) [Compound 4d, 6-tert-Butyl-3-phenylchroman-4-one], the “aromatase inhibition (in words)” value [2] was “reduced the binding affinity”.

For `O=c1c(-c2ccc(O)cc2)coc2cc(O)ccc12` [daidzein], the “aromatase inhibition of naturally occurring isoflavones (in words)” value [1] is given as “either inactive or weak inhibitors”.

For `O=c1c(-c2ccc(O)cc2)coc2cc(O)cc(O)c12` [genistein], the “aromatase inhibition of naturally occurring isoflavones (in words)” value [1] is listed as “either inactive or weak inhibitors”.

For `COc1cc2c(=O)c(-c3ccc(O)cc3)coc2cc1O` [glycitein], the “aromatase inhibition of naturally occurring isoflavones (in words)” value [1] is listed as “either inactive or weak inhibitors”.

In the case of `O=c1c(-c2ccccc2)coc2ccccc12` [isoflavone, 3-phenylbenzopyrone], the “aromatase inhibition of scaffold (in words)” value ([1]; ref 20b) is given as “inactive”.
